Measurements from ChEMBL document CHEMBL5104214, “Efficient selective targeting of Candida CYP51 by oxadiazole derivatives designed from plant cuminaldehyde” (RSC Med Chem, 2022).
Values after ≈ are worked out from the molar mass of the structure shown.

Assays:
Candida albicans [1] = assay: Antifungal activity against Candida albicans SC5314 assessed as inhibition of fungal growth at 100 ug/ml incubated for 24 hrs by spotting assay relative to control; assay type: functional; design: scale not given: the % may be the effect or the level left; conditions: dose 100 µg/ml
Summary of the method: (§1)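 Spotting screen: SDA plates streaked with 0.1 ml culture at 10^4 CFU ml−1, 5 μl of compound applied, 24 h at 37 °C. C. albicans SC5314 or C. auris clinical isolate kept on SDA at 37 °C. Growth inhibition judged against untreated control.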

[Candida] auris [2] = Antifungal activity against Candida auris clinical isolate assessed as inhibition of fungal growth at 100 ug/ml incubated for 24 hrs by spotting assay relative to control; assay type: functional, Candidozyma auris; design: scale not given: the % may be the effect or the level left; conditions: dose 100 µg/ml; summary of the method: as §1
Candida albicans [3] = assay: Antifungal activity against Candida albicans SC5314 assessed as inhibition of fungal growth incubated for 24 hrs by microdilution assay; assay type: functional
Summary of the method: (§2)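 Broth microdilution per CLSI. Inoculum 10^5 CFU mL−1, compounds at 1, 3, 5, 10, 25, 50, 100 and 200 μg ml−1, 37 °C for 24 h. Turbidity read at 570 nm. MIC50 is the concentration giving 50% growth inhibition, from curve fitting. Triplicate.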

[Candida] auris [4] = Antifungal activity against Candida auris clinical isolate assessed as inhibition of fungal growth incubated for 24 hrs by microdilution assay; assay type: functional; conditions: Candidozyma auris; summary of the method: as §2
[5] = Cytotoxicity against human F180 cells assessed as cell growth inhibition at 10 times MIC50 against Candida albicans SC5314 incubated for 48 hrs by SRB assay; assay type: toxicity, cell-based; conditions: f180, 48 h
Summary of the method: (§3)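 SRB assay on normal human skin fibroblasts F-180 in DMEM with 15% FBS, 37 °C, 5% CO2. Seeded 20 000 cells/well and left overnight, then compounds at 10, 20 and 30 μg ml−1 for 48 h; DMSO vehicle ≤0.1%. TCA fixation, 0.4% SRB stain, dye solubilised in 10 mM Tris, OD 492 nm. Six repeats.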

[6] = Cytotoxicity against human F180 cells assessed as cell growth inhibition at 15 times MIC50 against Candida auris incubated for 48 hrs by SRB assay; assay type: toxicity, cell-based; conditions: f180, 48 h; summary of the method: as §3
[7] = Cytotoxicity against human F180 cells assessed as cell growth inhibition at 3 times MIC50 against Candida albicans SC5314 incubated for 48 hrs by SRB assay; assay type: toxicity, cell-based; conditions: f180, 48 h; summary of the method: as §3
[8] = Cytotoxicity against human F180 cells assessed as cell growth inhibition at 2.3 times MIC50 against Candida auris incubated for 48 hrs by SRB assay; assay type: toxicity, cell-based; conditions: f180, 48 h; summary of the method: as §3
[9] = Cytotoxicity against human F180 cells assessed as cell growth inhibition at 6 times MIC50 against Candida albicans SC5314 incubated for 48 hrs by SRB assay; assay type: toxicity, cell-based; conditions: f180, 48 h; summary of the method: as §3
[10] = Cytotoxicity against human F180 cells assessed as cell growth inhibition at 1 times MIC50 against Candida auris incubated for 48 hrs by SRB assay; assay type: toxicity, cell-based; conditions: f180, 48 h; summary of the method: as §3
Candida albicans [11] = assay: Potency index, ratio of fluconazole MIC50 to test compound MIC50 for antifungal activity against Candida albicans SC5314 assessed as inhibition of fungal growth incubated for 24 hrs by microdilution assay; assay type: functional
Summary of the method: (§4)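 MIC50 ratio. MIC50 of fluconazole and of compound by broth microdilution: 10^5 CFU mL−1 inoculum, 1–200 μg ml−1, 37 °C for 24 h, turbidity at 570 nm, triplicate. Ratio taken as fluconazole MIC50 over compound MIC50.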

[Candida] auris [12] = Potency index, ratio of fluconazole MIC50 to test compound MIC50 for antifungal activity against Candida auris clinical isolate assessed as inhibition of fungal growth incubated for 24 hrs by microdilution assay; assay type: functional, Candidozyma auris; summary of the method: as §4
[13] = molecular target: T1, Lanosterol 14-alpha demethylase (Candida albicans (strain SC5314 / ATCC MYA-2876) (Yeast), UniProt P10613); assay: Inhibition of candida albicans CYP51 using 7-ethoxyresorufin as fluorescent substrate incubated for 10 mins in the presence of NADPH by fluorescence based spectroscopic microtiter plate reader analysis
T1 sequence (P10613 whole entry): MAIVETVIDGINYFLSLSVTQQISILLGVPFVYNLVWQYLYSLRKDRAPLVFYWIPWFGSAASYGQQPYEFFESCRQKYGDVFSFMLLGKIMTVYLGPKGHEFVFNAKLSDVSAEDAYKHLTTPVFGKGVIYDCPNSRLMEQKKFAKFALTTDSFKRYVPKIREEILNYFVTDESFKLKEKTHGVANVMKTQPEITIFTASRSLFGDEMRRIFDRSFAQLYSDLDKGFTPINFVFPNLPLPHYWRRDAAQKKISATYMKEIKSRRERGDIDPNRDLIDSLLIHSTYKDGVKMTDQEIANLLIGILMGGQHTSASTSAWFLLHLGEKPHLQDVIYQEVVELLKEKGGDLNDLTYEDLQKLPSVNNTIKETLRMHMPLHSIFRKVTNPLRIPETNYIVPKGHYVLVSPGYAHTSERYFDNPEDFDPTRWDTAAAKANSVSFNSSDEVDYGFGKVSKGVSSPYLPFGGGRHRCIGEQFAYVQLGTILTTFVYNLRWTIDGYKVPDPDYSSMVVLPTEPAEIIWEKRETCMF
Summary of the method: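 CaCYP51 bactosomes in pH 7.4 phosphate buffer with 5 mM MgCl2 and the substrate 7-ethoxyresorufin. Inhibitor at 0, 0.1, 1, 10 and 100 μg ml−1. Started with 4 mM NADPH, shaken 10 min at 37 °C under yellow light. Resorufin read every 30 s (ex 572/em 604 nm). IC50 from curve fitting; fluconazole positive control.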

[14] = molecular target: T1, Lanosterol 14-alpha demethylase; assay: Potency index, ratio of fluconazole IC50 to test compound IC50 for inhibition of Candida albicans CYP51 using 7-ethoxyresorufin as fluorescent substrate incubated for 10 mins in the presence of NADPH by fluorescence based spectroscopic microtiter plate reader analysis
Summary of the method: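 Ratio of fluconazole IC50 to compound IC50 against CaCYP51. Bactosomes with 7-ethoxyresorufin in pH 7.4 phosphate, 5 mM MgCl2. Inhibitor at 0–100 μg ml−1. Reaction started with 4 mM NADPH, 10 min at 37 °C, resorufin fluorescence ex 572/em 604 nm.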

Cytochrome P450 3A4 = Cytochrome P450 3A4 (Homo sapiens, UniProt P08684); assay: Inhibition of human CYP3A4 using luciferin-IPA as substrate preincubated for 10 mins followed by NADPH addition and measured after 30 mins by luminescence based assay; assay type: ADME
Sequence of Cytochrome P450 3A4 (P08684 whole entry): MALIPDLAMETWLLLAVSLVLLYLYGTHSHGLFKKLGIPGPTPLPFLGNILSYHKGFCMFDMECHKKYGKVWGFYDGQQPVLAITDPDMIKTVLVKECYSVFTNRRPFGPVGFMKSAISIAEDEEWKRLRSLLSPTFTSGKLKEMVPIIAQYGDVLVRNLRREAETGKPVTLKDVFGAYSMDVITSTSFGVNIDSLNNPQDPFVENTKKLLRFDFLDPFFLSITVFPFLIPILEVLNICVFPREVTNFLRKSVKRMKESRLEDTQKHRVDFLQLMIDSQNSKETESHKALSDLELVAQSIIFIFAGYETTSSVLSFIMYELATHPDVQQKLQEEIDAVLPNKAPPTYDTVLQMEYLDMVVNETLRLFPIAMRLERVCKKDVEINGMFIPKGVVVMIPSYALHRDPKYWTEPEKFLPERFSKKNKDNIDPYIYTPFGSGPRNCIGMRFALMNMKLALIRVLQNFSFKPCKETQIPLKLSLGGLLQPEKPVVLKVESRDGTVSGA

[15] = test system: CYP3A4 vs Candida albicans CYP51; assay: Selectivity index, ratio of IC50 for inhibition of human CYP3A4 using luciferin-IPA as substrate to IC50 for inhibition of candida albicans CYP51 using 7-ethoxyresorufin as fluorescent substrate; assay type: toxicity; conditions: probe luciferin-IPA (CYP3A4), 7-ethoxyresorufin (CYP51)
[16] = molecular target: T1, Lanosterol 14-alpha demethylase; assay: Inhibition of Candida albicans CYP51 assessed as ergosterol level incubated for 18 hrs by GC/MS analysis relative to control
Summary of the method: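 C. albicans colony grown in SDB 18 h at 37 °C with compound at its MIC50; untreated cells as negative control. Washed, normalized cells saponified in 60% alcoholic KOH, 80 °C 1 h. Sterols hexane-extracted, silylated (MSTFA/TMCS), analysed by GC-MS with ergosterol standard for retention time. Content expressed as AUC treated/AUC untreated × 100.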

[17] = Cytotoxicity against human F180 cells assessed as cell growth inhibition at 60 times MIC50 against Candida albicans SC5314 incubated for 48 hrs by SRB assay; assay type: toxicity, cell-based; conditions: f180, 48 h; summary of the method: as §3
[18] = Cytotoxicity against human F180 cells assessed as cell growth inhibition at 37.5 times MIC50 against Candida auris incubated for 48 hrs by SRB assay; assay type: toxicity, cell-based; conditions: f180, 48 h; summary of the method: as §3

Row | SMILES | Activity (Candida albicans [1]) [%] | Activity ([Candida] auris [2]) [%] | MIC50 (Candida albicans [3]) [µg/mL] | MIC50 ([Candida] auris [4]) [µg/mL] | Activity [5] | Activity [6] | Activity [7] | Activity [8] | Activity [9] | Activity [10] | Ratio (Candida albicans [11]) | Ratio ([Candida] auris [12]) | IC50 [13] [µM] | Ratio IC50 [14] | IC50 (Cytochrome P450 3A4) [µM] | selectivity ratio [15] | inhibition (INH) [16] [%] | Activity [17] | Activity [18]
1 | CC(C)c1ccc(-c2nnc(Nc3ccc(F)cc3)o2)cc1 | 80 | 40 | 3 (≈ 10.1 µM) | 2.08 (≈ 7 µM) | Non-Toxic | Non-Toxic |  |  |  |  |  |  |  |  |  |  |  |  | 
2 | COc1cccc(Nc2nnc(-c3ccc(C(C)C)cc3)o2)c1 | 83 | 85 | 10 (≈ 32.3 µM) | 12 (≈ 38.8 µM) |  |  | Non-Toxic | Non-Toxic |  |  |  |  |  |  |  |  |  |  | 
3 | COc1cccc(Nc2nnc(-c3ccc(C(C)(C)C)cc3)o2)c1 | 57 | 86 | 5 (≈ 15.5 µM) | 30 (≈ 92.8 µM) |  |  |  |  | Non-Toxic | Non-Toxic |  |  |  |  |  |  |  |  | 
4 | CC(C)(C)c1ccc(-c2nnc(Nc3ccc(Cl)cc3)o2)cc1 | 99.3 | 99 | 0.5 (≈ 1.53 µM) | 0.8 (≈ 2.44 µM) |  |  |  |  |  |  | 50 | 750 | 2.75 | 10 | > 30500 | > 10000 | 70.3 | Non-Toxic | Non-Toxic
5 | OC(Cn1cncn1)(Cn1cncn1)c1ccc(F)cc1F [FLUCONAZOLE] |  |  | 25 (≈ 81.6 µM) | 600 (≈ 1960 µM) |  |  |  |  |  |  |  |  | 29 |  |  |  | 35.6 |  | 
